Reference: ChEMBL document CHEMBL3870325 (Bioorg Med Chem, 2017)

Tests used:
[1] = target: T1, Receptor tyrosine-protein kinase erbB-2 (Homo sapiens, UniProt P04626); test: Inhibition of HER2 (unknown origin)
In short: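 Homogeneous time-resolved fluorescence kinase assay. Compounds were 3-fold serially diluted in 2.5% DMSO/kinase buffer and preincubated with kinase and substrate for 15 min at RT. ATP started the reaction, which ran 30 min at RT and was stopped with Streptavidin-XL665 plus TK antibody europium cryptate. Read at 320 nm excitation, 665/615 nm emission ratio. IC50 from inhibition curves; two separate assays.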

[2] = target: T2, Epidermal growth factor receptor (Homo sapiens, UniProt P00533); test: Inhibition of EGFR (unknown origin)
T2 sequence (P00533 whole entry): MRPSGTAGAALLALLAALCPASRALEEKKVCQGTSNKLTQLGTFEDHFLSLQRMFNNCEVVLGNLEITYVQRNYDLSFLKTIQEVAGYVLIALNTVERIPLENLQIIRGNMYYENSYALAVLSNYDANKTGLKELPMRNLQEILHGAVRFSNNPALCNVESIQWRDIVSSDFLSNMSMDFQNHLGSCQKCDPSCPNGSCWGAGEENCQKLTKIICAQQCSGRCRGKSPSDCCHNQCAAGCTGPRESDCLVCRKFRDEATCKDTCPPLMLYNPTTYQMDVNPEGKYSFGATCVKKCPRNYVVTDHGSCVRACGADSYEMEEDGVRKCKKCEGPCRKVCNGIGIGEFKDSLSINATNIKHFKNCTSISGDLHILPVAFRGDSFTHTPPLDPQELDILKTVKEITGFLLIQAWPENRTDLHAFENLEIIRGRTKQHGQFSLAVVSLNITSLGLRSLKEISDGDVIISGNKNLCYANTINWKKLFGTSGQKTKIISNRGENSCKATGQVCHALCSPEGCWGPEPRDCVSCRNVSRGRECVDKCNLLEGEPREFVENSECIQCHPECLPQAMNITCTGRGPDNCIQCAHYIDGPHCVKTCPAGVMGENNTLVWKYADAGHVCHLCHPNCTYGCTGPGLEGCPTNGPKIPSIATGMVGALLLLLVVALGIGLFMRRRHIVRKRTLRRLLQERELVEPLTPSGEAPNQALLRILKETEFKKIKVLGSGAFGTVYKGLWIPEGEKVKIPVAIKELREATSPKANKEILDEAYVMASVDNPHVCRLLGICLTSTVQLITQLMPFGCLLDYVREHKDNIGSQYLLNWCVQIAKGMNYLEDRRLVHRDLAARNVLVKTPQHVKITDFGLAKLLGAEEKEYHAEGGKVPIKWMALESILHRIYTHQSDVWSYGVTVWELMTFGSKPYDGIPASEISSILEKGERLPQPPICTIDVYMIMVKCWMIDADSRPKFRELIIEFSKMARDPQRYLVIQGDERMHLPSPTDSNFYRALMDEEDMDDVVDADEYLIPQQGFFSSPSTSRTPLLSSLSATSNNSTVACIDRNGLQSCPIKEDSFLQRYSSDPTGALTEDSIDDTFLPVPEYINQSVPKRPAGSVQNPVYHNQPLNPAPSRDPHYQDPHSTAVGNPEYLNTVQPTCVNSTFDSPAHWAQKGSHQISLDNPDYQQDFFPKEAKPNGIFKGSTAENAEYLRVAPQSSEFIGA
In short: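 HTRF kinase assay. Compounds were serially diluted 3-fold in 2.5% DMSO/kinase buffer, then mixed with kinase and substrate and preincubated 15 min at RT. The reaction was started with ATP and run 30 min at RT. It was stopped with Streptavidin-XL665 and TK antibody europium cryptate. Read at ex 320 nm, em 665/615 nm ratio. IC50 from inhibition curves; 2 separate assays.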

cells [3] = type: functional, cell-based; details: Homo sapiens, BT-474, 48 h
[4] = target: T1, Receptor tyrosine-protein kinase erbB-2; test: Inhibition of HER2 (unknown origin) assessed as remaining ATP level measured after 15 mins by luminescence analysis
In short: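 Kinase run as a contracted HTRF assay. Compounds in 3-fold dilution in 2.5% DMSO/kinase buffer, mixed with kinase and substrate, preincubated 15 min at RT. ATP added to start, reaction 30 min at RT. Stopped with Streptavidin-XL665 plus europium-cryptate TK antibody (1:100). Excitation 320 nm, 665/615 nm emission ratio. IC50 from inhibition curves, results from 2 assays.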

cells [5] = type: functional, cell-based; details: Homo sapiens, A549, 48 h
[6] = target: T3, Protein deacetylase HDAC6 (Homo sapiens, UniProt Q9UBN7); test: Inhibition of HDAC6 (unknown origin) using acetylated peptide substrate preincubated for 15 mins followed by substrate addition measured after 60 mins by fluorescence analysis
T3 sequence (Q9UBN7 whole entry): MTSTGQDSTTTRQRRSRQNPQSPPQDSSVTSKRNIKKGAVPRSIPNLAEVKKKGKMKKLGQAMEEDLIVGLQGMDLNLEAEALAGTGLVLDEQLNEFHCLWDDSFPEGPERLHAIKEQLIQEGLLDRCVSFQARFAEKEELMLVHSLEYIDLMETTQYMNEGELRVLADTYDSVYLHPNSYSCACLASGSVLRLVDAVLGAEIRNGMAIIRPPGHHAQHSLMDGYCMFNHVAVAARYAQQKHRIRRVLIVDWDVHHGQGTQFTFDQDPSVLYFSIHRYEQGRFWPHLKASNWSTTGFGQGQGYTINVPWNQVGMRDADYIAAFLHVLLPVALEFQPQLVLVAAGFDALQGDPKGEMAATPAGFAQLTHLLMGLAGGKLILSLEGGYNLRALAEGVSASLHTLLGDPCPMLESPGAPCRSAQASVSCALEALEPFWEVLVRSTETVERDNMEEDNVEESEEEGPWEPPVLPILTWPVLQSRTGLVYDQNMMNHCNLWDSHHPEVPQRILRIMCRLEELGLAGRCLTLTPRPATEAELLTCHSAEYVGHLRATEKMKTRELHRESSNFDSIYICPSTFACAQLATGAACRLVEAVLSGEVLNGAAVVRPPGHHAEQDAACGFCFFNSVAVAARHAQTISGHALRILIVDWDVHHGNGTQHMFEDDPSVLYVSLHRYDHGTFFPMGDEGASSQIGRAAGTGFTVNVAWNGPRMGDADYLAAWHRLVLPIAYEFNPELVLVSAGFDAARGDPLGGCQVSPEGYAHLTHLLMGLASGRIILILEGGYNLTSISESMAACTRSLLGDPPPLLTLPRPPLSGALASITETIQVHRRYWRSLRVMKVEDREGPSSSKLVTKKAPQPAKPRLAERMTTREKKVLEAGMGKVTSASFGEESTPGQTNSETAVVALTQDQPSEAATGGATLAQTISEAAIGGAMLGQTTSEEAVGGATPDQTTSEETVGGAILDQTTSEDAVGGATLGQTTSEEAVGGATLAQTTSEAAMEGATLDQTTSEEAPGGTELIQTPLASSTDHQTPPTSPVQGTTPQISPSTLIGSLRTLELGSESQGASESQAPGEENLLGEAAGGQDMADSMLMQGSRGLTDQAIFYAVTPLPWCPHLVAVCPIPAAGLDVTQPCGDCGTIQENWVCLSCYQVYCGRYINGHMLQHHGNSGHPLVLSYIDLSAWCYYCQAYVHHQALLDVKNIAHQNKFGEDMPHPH

[7] = target: T2, Epidermal growth factor receptor
Histone deacetylase 1 = Histone deacetylase 1 (Homo sapiens, UniProt Q13547); test: Inhibition of HDAC1 (unknown origin) using acetylated peptide substrate preincubated for 15 mins followed by substrate addition measured after 60 mins by fluorescence analysis
Sequence of Histone deacetylase 1 (Q13547 whole entry): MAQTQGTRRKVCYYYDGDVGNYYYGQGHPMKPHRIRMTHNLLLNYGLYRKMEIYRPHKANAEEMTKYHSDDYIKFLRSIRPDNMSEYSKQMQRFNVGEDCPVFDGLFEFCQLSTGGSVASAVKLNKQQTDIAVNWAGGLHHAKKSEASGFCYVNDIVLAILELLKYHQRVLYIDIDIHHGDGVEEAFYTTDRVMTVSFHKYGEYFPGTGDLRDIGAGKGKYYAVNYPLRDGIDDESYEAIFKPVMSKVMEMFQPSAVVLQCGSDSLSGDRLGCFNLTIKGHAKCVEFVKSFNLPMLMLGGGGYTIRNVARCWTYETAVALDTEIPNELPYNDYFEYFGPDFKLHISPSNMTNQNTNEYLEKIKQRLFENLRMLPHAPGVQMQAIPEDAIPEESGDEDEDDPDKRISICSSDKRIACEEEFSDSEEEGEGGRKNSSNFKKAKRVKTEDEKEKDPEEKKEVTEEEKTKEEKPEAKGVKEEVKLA

[8] = Inhibition of HDAC in human HeLa cell nuclear extract using COLOR DE LYS as substrate by fluorometric analysis; type: cell-free
BT-474 [9] = test: Induction of apoptosis in human BT474 cells assessed as early apoptotic cells at 5 uM measured after 48 hrs by Annexin V-FITC/propidium iodide staining based flow cytometry (reference value: 2.87%); type: functional
BT-474 [10] = test: Induction of apoptosis in human BT474 cells assessed as late apoptotic cells at 2.5 uM measured after 48 hrs by Annexin V-FITC/propidium iodide staining based flow cytometry (reference value: 0.32%); type: functional
BT-474 [11] = test: Induction of apoptosis in human BT474 cells assessed as necrotic cells at 1 uM measured after 48 hrs by Annexin V-FITC/propidium iodide staining based flow cytometry (reference value: 0.06%); type: functional
BT-474 [12] = test: Induction of apoptosis in human BT474 cells assessed as necrotic cells at 2.5 uM measured after 48 hrs by Annexin V-FITC/propidium iodide staining based flow cytometry (reference value: 0.06%); type: functional
BT-474 [13] = test: Induction of apoptosis in human BT474 cells assessed as late apoptotic cells at 1 uM measured after 48 hrs by Annexin V-FITC/propidium iodide staining based flow cytometry (reference value: 0.32%); type: functional
BT-474 [14] = test: Induction of apoptosis in human BT474 cells measured after 48 hrs by Annexin V-FITC/propidium iodide staining based flow cytometry; type: functional, cell-based
BT-474 [15] = test: Induction of apoptosis in human BT474 cells assessed as viable cells at 1 uM measured after 48 hrs by Annexin V-FITC/propidium iodide staining based flow cytometry (reference value: 96.76%); type: functional; details: BT-474, 48 h, read-out: Activity
BT-474 [16] = test: Induction of apoptosis in human BT474 cells assessed as early apoptotic cells at 1 uM measured after 48 hrs by Annexin V-FITC/propidium iodide staining based flow cytometry (reference value: 2.87%); type: functional
[17] = target: T1, Receptor tyrosine-protein kinase erbB-2; details: BT-474, 1 uM
[18] = target: T1, Receptor tyrosine-protein kinase erbB-2; details: BT-474, 25 uM
BT-474 [19] = test: Induction of apoptosis in human BT474 cells assessed as late apoptotic cells at 5 uM measured after 48 hrs by Annexin V-FITC/propidium iodide staining based flow cytometry (reference value: 0.32%); type: functional
cells [20] = details: Homo sapiens, NCI-H1975, 48 h
[21] = target: T2, Epidermal growth factor receptor; test: Inhibition of EGFR in human A549 cells assessed as suppression of EGFR phosphorylation at Tyr1173 residue measured after 24 hrs by Western blot analysis; type: cell-based
In short: (§1)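 A549 cells treated 24 h across a dose range. Lysate protein (20-40 µg) run on 7.5%-15% SDS-PAGE and blotted to PVDF. Membranes blocked 2 h in TBST with 5% BSA. Primary antibody (p-EGFR Tyr1068, p-EGFR Tyr1173, total EGFR, acetyl-histone H3 Lys27) applied 8-12 h at 4°C. HRP secondary, chemiluminescent detection.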

[22] = target: T2, Epidermal growth factor receptor; test: Inhibition of EGFR in human A549 cells assessed as suppression of EGFR phosphorylation at Tyr1068 residue measured after 24 hrs by Western blot analysis; type: cell-based; in short: as §1
[23] = target: T2, Epidermal growth factor receptor; details: A549, 0.5 uM
A549 = test: Inhibition of HDAC in human A549 cells assessed as activation of H3 hyperacetylation measured after 24 hrs by Western blot analysis; type: cell-based; in short: as §1
cells [24] = details: Homo sapiens, SK-BR-3, 48 h
cells [25] = details: Homo sapiens, A-431, 48 h
BT-474 [26] = test: Induction of apoptosis in human BT474 cells assessed as necrotic cells at 5 uM measured after 48 hrs by Annexin V-FITC/propidium iodide staining based flow cytometry (reference value: 0.06%); type: functional
BT-474 [27] = test: Induction of apoptosis in human BT474 cells assessed as early apoptotic cells at 2.5 uM measured after 48 hrs by Annexin V-FITC/propidium iodide staining based flow cytometry (reference value: 2.87%); type: functional
BT-474 [28] = test: Induction of apoptosis in human BT474 cells assessed as viable cells at 5 uM measured after 48 hrs by Annexin V-FITC/propidium iodide staining based flow cytometry (reference value: 96.76%); type: functional; details: BT-474, 48 h, read-out: Activity
[29] = target: T2, Epidermal growth factor receptor; details: A549, 0.5 uM; remark: listed apart in the source
BT-474 [30] = test: Induction of apoptosis in human BT474 cells assessed as viable cells at 2.5 uM measured after 48 hrs by Annexin V-FITC/propidium iodide staining based flow cytometry (reference value: 96.76%); type: functional; details: BT-474, 48 h, read-out: Activity

T1 sequence (P04626 whole entry): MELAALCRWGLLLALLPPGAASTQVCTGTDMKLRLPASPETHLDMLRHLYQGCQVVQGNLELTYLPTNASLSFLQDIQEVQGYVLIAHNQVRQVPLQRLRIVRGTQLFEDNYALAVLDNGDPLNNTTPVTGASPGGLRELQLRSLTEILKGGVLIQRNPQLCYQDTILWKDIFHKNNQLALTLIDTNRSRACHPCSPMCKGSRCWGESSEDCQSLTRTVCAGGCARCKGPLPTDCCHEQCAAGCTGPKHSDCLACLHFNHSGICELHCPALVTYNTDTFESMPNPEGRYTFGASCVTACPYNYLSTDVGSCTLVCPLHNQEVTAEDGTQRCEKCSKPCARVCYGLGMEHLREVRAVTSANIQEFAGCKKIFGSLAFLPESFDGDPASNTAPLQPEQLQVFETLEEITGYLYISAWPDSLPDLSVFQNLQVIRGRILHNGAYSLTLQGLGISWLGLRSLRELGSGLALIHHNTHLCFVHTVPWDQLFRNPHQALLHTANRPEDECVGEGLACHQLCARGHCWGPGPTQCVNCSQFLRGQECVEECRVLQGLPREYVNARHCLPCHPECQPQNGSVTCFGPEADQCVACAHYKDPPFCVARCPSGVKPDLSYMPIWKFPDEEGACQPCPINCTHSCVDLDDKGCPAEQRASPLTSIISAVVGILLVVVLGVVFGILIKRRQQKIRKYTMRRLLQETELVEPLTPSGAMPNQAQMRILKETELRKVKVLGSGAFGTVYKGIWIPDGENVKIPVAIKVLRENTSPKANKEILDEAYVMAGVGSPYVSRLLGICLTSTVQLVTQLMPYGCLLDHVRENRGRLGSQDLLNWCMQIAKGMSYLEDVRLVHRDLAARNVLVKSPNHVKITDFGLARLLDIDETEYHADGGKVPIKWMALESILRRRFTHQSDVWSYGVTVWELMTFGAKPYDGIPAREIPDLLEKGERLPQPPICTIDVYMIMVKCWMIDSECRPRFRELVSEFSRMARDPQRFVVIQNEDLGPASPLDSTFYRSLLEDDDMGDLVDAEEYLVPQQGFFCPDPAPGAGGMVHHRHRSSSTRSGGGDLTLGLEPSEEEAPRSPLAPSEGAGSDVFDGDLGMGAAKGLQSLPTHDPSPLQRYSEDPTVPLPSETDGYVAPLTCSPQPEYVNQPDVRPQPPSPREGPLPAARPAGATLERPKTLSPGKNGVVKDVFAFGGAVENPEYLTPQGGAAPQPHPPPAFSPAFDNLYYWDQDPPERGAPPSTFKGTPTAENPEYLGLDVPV

SMILES: C[C@@H]1COC(Nc2ccc3ncnc(Nc4ccc(OCc5nccs5)c(Cl)c4)c3c2)=N1 [VARLITINIB]
- IC50 [1]: 0.002 µM
- IC50 [2]: 0.007 µM

SMILES: O=C(CCCCCn1cc(-c2ccc3ncnc(Nc4ccc(F)c(Cl)c4)c3c2)nn1)NO
- IC50 (cells [3]): 26 µM
- IC50 [4]: 0.166 µM
- IC50 (cells [5]): > 50 µM
- IC50 [6]: 0.0095 µM
- IC50 [7]: 0.00065 µM
- IC50 (Histone deacetylase 1): 0.007 µM

SMILES: O=C(CCCCCn1cc(-c2ccc3ncnc(Nc4ccc(OCc5nccs5)c(Cl)c4)c3c2)nn1)NO
- IC50 (cells [3]): 20.6 µM
- IC50 [4]: 0.537 µM
- IC50 (cells [5]): 9.96 µM
- IC50 [6]: 0.0143 µM
- IC50 [7]: 0.0069 µM
- IC50 (Histone deacetylase 1): 0.0072 µM

SMILES: O=C(CCCCCn1cc(-c2ccc3ncnc(Nc4ccc(OCc5cccc(F)c5)c(Cl)c4)c3c2)nn1)NO
- IC50 (cells [3]): 2.2 µM
- IC50 [4]: 0.193 µM
- IC50 (cells [5]): > 50 µM
- IC50 [6]: 0.0942 µM
- IC50 [7]: 0.0019 µM
- IC50 (Histone deacetylase 1): 0.0386 µM

SMILES: COc1cc(Nc2ncnc3ccc(-c4cn(CCCCCC(=O)NO)nn4)cc23)ccc1Oc1ccccc1
- IC50 (cells [3]): 23.6 µM
- IC50 [4]: > 1 µM
- IC50 (cells [5]): 43.5 µM
- IC50 [6]: 0.0185 µM
- IC50 [7]: 0.0058 µM
- IC50 (Histone deacetylase 1): 0.0266 µM

SMILES: C#Cc1cccc(Nc2ncnc3cc(OC)c(OCCCCCCC(=O)NO)cc23)c1 [CUDC-101]
- IC50 [8]: 0.0042 µM

SMILES: O=C(CCCCCCn1cc(-c2ccc3ncnc(Nc4cccc(Cl)c4F)c3c2)nn1)NO
- Activity (BT-474 [9]): 22.02%
- Activity (BT-474 [10]): 19.73%
- IC50 (cells [3]): 3.88 µM
- Activity (BT-474 [11]): 0.34%
- IC50 [4]: 0.175 µM
- Activity (BT-474 [12]): 0.89%
- Activity (BT-474 [13]): 5.1%
- Activity (BT-474 [14]): Dose-dependent effect
- viability at 1 µM (BT-474 [15]): 86.3%
- Activity (BT-474 [16]): 8.27%
- inhibition [17]: 100%
- inhibition [18]: 100%
- Activity (BT-474 [19]): 41.84%
- IC50 (cells [5]): 0.63 µM
- IC50 (cells [20]): 8.05 µM
- inhibition [21]: Dose-dependent effect
- IC50 [6]: 0.0032 µM
- IC50 [7]: 0.00012 µM
- inhibition [22]: Dose-dependent effect
- inhibition [23]: 100%
- inhibition (A549): Dose-dependent effect
- IC50 (cells [24]): 0.69 µM
- IC50 (cells [25]): 0.49 µM
- IC50 (Histone deacetylase 1): 0.00072 µM
- Activity (BT-474 [26]): 1.36%
- Activity (BT-474 [27]): 14.83%
- viability at 5 µM (BT-474 [28]): 34.8%
- inhibition [29]: 100%
- viability at 2.5 µM (BT-474 [30]): 64.5%

SMILES: O=C(CCCCCCn1cc(-c2ccc3ncnc(Nc4ccc(OCc5cccc(F)c5)c(Cl)c4)c3c2)nn1)NO
- IC50 (cells [3]): 2.24 µM
- IC50 [4]: 0.0164 µM
- IC50 (cells [5]): 3.68 µM
- IC50 [6]: 0.0195 µM
- IC50 [7]: 0.0042 µM
- IC50 (Histone deacetylase 1): 0.0083 µM
